The values below come from ChEMBL document CHEMBL4350958, “Rational Design of Short Peptide Variants by Using Kunitzin-RE, an Amphibian-Derived Bioactivity Peptide, for Acquired Potent Broad-Spectrum Antimicrobial and Improved Therapeutic Potential of Commensalism Coinfection of Pathogens” (J Med Chem, 2019).

The source made the active and inactive calls. The rule behind the calls is not given here.

Data set [1] deals with Escherichia coli. Briefly: Induction of morphological changes in Escherichia coli ATCC 25922 assessed as membrane blebbing at MBD measured after 1 hr by scanning electron microscopic analysis. The class given is functional, organism-based.
Data set [2] deals with Escherichia coli. Kind of data set: Induction of morphological changes in Escherichia coli ATCC 25922 assessed as cell content leakage at MBD measured after 1 hr by transmission electron microscopic analysis. The class given is functional, organism-based.
Another data set deals with Lipid bilayer. Kind of data set: Induction of membrane disruption in PC/CL large unilamellar vesicles assessed as calcein-entrapped liposome leakage at 1 to 64 uM after 15 mins by spectrofluorophotometric assay relative to control. The conditions noted are these: artificial membrane, 0.25 h.
Data set [3] deals with Candida albicans. Kind of data set: Fungicidal activity against Candida albicans cgmcc2.2086 assessed as reduction in bacterial growth at MFC measured within 3 mins by time-kill assay relative to control. Also on record: scale not given: the % may be the effect or the level left. The format is functional. The procedure, abridged: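 Time-kill: cells at a final 0.5–1×10^5 CFU/mL were exposed to peptide at 1×MBC/MFC. Aliquots were removed at intervals to count survivors against an untreated control. Means of three independent experiments, each with three technical replicates.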

In data set [4] the test system is Candida albicans. Kind of data set: Antifungal activity against Candida albicans cgmcc2.2086 infected in C57BL/6 mouse model of keratitis assessed as reduction in fungal hyphae infiltration into corneal stroma at 1 to 5 mg/ml administered as topical eye drop every 5 mins for first 4 hrs and every 30 mins for next 7 hrs measured post-last dose by periodic acid schiff staining-based histological analysis. The format is functional, organism-based.

For data set [5], the system named is Candida albicans. Kind of data set: Antifungal activity against Candida albicans cgmcc2.2086 infected in C57BL/6 mouse model of keratitis assessed as appearance of transparent irises at 1 to 5 mg/ml administered as topical eye drop every 5 mins for first 4 hrs and every 30 mins for next 7 hrs measured post-last dose. The format is functional, organism-based.

The next data set relates to RAW264.7. Briefly: Cytotoxicity against mouse RAW264.7 cells assessed as reduction in cell viability at 2 to 64 uM measured after 18 to 24 hrs by MTT assay relative to control. The class given is cell-based. The following applies: raw264.7, 64 µM. The procedure, abridged: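 MTT assay: RAW264.7 cells seeded at 1.0–2.0×10^4 per well and exposed to peptide (2–64 µM) for 18–24 h at 37 °C in 5% CO2. MTT (0.5 mg/mL) added for 4 h, formazan dissolved in DMSO, read at 570 nm. At least three independent experiments with triplicate wells.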

As for H-AARIILRWRFR-NH2, the outcome in the data set on Escherichia coli [1], in the data set on Escherichia coli [2], in the data set on Candida albicans [4] and in the data set on Candida albicans [5] was Active. Besides, the Activity is given as under 5% in the data set on Lipid bilayer and 99.99% in the data set on Candida albicans [3].

As for H-AARRILRWIFR-NH2, in the data set with RAW264.7, the Activity is over 89.76%.
